Marks after values point to notes of the source that are not given here.
Columns and labels:
[1] = Incubation of 14C‐3‐NOP in liver fractions; format: in vitro ADME, humans; conditions: human, liver S9 and liver cytosol
In short: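 14C-labelled test compound was incubated with or without NAD+ in liver S9, cytosol and microsomes from Sprague–Dawley rat, Wistar Han rat, Beagle dog and human. Aliquots were taken at several time points and the proteins precipitated. Supernatants were analysed by liquid scintillation counting and radio-HPLC, and half-life was derived from the time course.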

[2] = Second goat experiment, pre‐dosed 5 days; format: in vivo, lactating goat
[3] = test system: Salmonella Typhimurium strains TA98, TA100, TA102, TA1535 and TA1537; test: Ames microsuspension test; format: cell-based; conditions: 1.6 to 500 μg/plate, with and without metabolic activation
[4] = test system: Chinese hamster V79 cells; test: In vitro micronucleus assay; format: cell-based
In short: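 OECD TG 487 study, non-GLP, in Chinese hamster V79 cells. Concentrations were set from a dose-range finding test. Without S9-mix, cells had continuous 24 h treatment up to 1,243 μg/mL. With S9-mix, cells had short 4 h treatment plus 20 h recovery up to 310 μg/mL. Micronuclei were scored against the historical vehicle control range.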

[5] = test system: Chinese hamster V79 cells; test: In vitro micronucleus assay with CREST staining; format: cell-based
[6] = test system: bone marrow cells of NMRI BR mice; test: In vivo micronucleus test, intraperitoneal
In short: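 A preliminary intraperitoneal toxicity study in NMRI BR mice set the top dose for the OECD TG 474 bone marrow micronucleus test. In the main test, mice were dosed ip at 250, 500 and 1,000 mg/kg bw and sampled at 24 h; top-dose and control groups were also sampled at 48 h. 2,000 PCEs were scored per animal.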

[7] = test system: bone marrow cells of Wistar WI (Han) rats; test: In vivo micronucleus test, oral gavage
Wistar Han rats = format: in vivo; conditions: males and females; effects on spermatogenesis and corpora lutea
Wistar rats [8] = test: 90‐day oral gavage study; format: in vivo
Beagle dogs = test: 90‐day oral gavage study; format: in vivo
Wistar rats [9] = test: 52‐week oral gavage study; format: in vivo
[10] = test system: New Zealand White rabbits; test: Prenatal developmental toxicity study; conditions: rabbit, in vivo
[11] = test system: Holstein Friesian dairy cows; test: Dose‐range finding study in dairy cows; format: in vivo; conditions: group 10× (16 g 3‐NOP/day, 800 mg/kg complete feed) compared to the control
Acute inhalation test = format: in vivo, Wistar rats; conditions: Wistar, rat, in vivo, inhaled
Wistar rats [12] = test: Acute inhalation test; format: in vivo
[13] = test system: Holstein Friesian dairy cows; test: Three long‐term studies on enteric methane output; format: in vivo
[14] = test system: human lymphoblastoid TK6 cells; test: In vitro micronucleus assay; conditions: with and without S9, up to 1,220 μg/mL
[15] = Third in vitro rumen fluid trial; conditions: 39°C
[16] = 3.28 mg/kg bw per day, two days labelled
[17] = study 1 WUR, 54 mg 3‐NOP/kg TMR DM intake
[18] = study 2 UK, 57 mg 3‐NOP/kg TMR DM intake
[19] = study 3 PSU, 61 mg 3‐NOP/kg TMR DM intake

With O=[N+]([O-])OCCCO [3‐NOP, propan‐1,3‐diol‐mononitrate] the half-life [1] was ~42 min, the “Radioactivity excreted via faeces” value [2, 16] was 0.71 % of radioactivity totally app and the “Radioactivity excreted via milk” value [2, 16] was 4.48 % of radioactivity totally app. For the same molecule, the “Radioactivity excreted via urine” value [2, 16] was 1.97 % of radioactivity totally app, the “Radioactivity in the intestinal tract content” value [2, 16] was 14.87 % of radioactivity totally app and the “Radioactivity remaining in the total edible tissues” value [2, 16] was 8.99 % of radioactivity totally app. For the same molecule, the Total radioactivity excreted [2, 16] was 7.18%, the “Total recovery at sacrifice” value [2, 16] was 31.04% and the “Radioactive residues in plasma” value ([2]; 0.5 h after the first administration) was 2.31 mg 3‐NOP‐equivalents/kg. The “Plasma radioactivity associated with the plasma protein fraction” value ([2]; 0.5 h post‐dose) was 4.4%, the “Radioactivity in the aqueous phase of plasma” value ([2]; 0.5 h post‐dose) was 95.6% and the “Plasma radioactivity associated with the plasma protein fraction” value ([2]; 24 h post‐dose) was 89.4%. For the same molecule, the “Radioactivity in the aqueous phase of plasma” value ([2]; 24 h post‐dose) was 10.6%, the “Nitrate esters in the aqueous phase of plasma, not detectable (LOD)” value ([2]; LOD ≤ 0.07) was < 0.07 mg/kg and the “Nitrate esters in the aqueous milk fraction, not detectable (LOD)” value ([2]; LOD ≤ 0.21) was < 0.21 mg/kg. The “Radioactive residues in plasma” value ([2]; at sacrifice) was 1.6 mg 3‐NOP‐equivalents/kg, the Revertant colonies [3] was “No significant increase in the mean number of revertant colonies” and the Micronucleus frequency ([4]; absence of metabolic activation, up to 1,243 μg/mL, 24 h) was “no increase in micronucleus frequency”. The Micronucleus frequency ([4]; presence of metabolic activation, up to 310 μg/mL, 4 + 20 h) was “statistically significant increase in micronuclei”, the “Micronuclei containing chromosome fragments (CREST staining)” value ([5]; 540 μg/mL) was 79% and the Micronucleus frequency ([5]; with metabolic activation, 3 + 21 h, at 540, 570 and 600 μg/mL) was “statistically significant increase in micronuclei”. For the same molecule, the Frequency of micronuclei ([6]; 250, 500 and 1,000 mg/kg bw intraperitoneally) was “comparable between treated and negative control groups”, the Dose showing mortality ([6]; preliminary toxicity study, intraperitoneal) was 2,000 mg/kg bw and the “In vivo MN test result” value ([7]; 375, 750 and 1,500 mg/kg bw by gavage) was “Equivocal results”. For the same molecule, the “Dose showing severe symptoms and mortality” value ([7]; dose‐range finding test, gavage) was 2,000 mg/kg bw, the NOAEL (Wistar Han rats) was 100 mg 3‐NOP/kg bw per day and the NOAEL (Wistar rats [8]; females) was 300 mg/kg bw per day. For the same molecule, the NOAEL (Wistar rats [8]; males, effects on spermatogenesis) was 100 mg 3‐NOP/kg bw per day, the NOAEL (Beagle dogs; females, severe clinical signs in one female) was 100 mg 3‐NOP/kg bw per day and the NOAEL (Beagle dogs; males) was 300 mg 3‐NOP/kg bw per day. For the same molecule, the NOAEL (Wistar rats [9]; females) was 600 mg 3‐NOP/kg bw per day, the NOAEL (Wistar rats [9]; males) was 100 mg 3‐NOP/kg bw per day and the “NOAEL for maternal and developmental toxicity” value [10] was “at least 450 mg/kg bw per day”. The Feed intake [11] was “significantly (p < 0.05) reduced”, the LC50 at 4 h (Acute inhalation test) was > 5 mg/L and the Mortality (Wistar rats [12]; 1 and 5 mg/L) was “No mortality occurred”. For the same molecule, the “Acute inhalation toxicity class according to the GHS” value (Wistar rats [12]; rat, in vivo) was “class 5”, the “No observed adverse effect concentration (NOAEC)” value (Wistar rats [12]; rat, in vivo) was “exceed 5 mg/L” and the Skin irritation potential (Skin irritation study) was “skin irritant”. For the same molecule, the Eye irritation potential (Eye irritation study) was “eye irritant”, the “Final BW” value [13, 17] was 668 kg and the Milk fat [13, 17] was 43.4 g/kg. The Milk protein [13, 17] was 36.3 ^* g/kg, the “TMR DM intake” value [13, 17] was 18.4 kg/day and the “kg EC milk/day” value [13, 17] was 25.7 kg EC milk/day. The “kg EC milk/kg DMI” value [13, 17] was 1.36 ^* kg EC milk/kg DMI, the kg milk/day [13, 17] was 24.5 kg milk/day and the “g CH4/kg EC milk” value ([13]; study 1 WUR, 54 mg 3‐NOP/kg TMR DM intake (control 17.1)) was 12.9 ^* (18.7) g CH4/kg EC milk. For the same molecule, the “g CH4/kg DM intake” value ([13]; study 1 WUR, 54 mg 3‐NOP/kg TMR DM intake (control 22.4)) was 17.7 ^* (25.5) g CH4/kg DM intake, the “g CH4/day” value ([13]; study 1 WUR, 54 mg 3‐NOP/kg TMR DM intake, average over 15 weeks (control 423)) was 332 ^* (480) g CH4/day and the “Final BW” value [13, 18] was 721 kg. For the same molecule, the Milk fat [13, 18] was 39.9 ^* g/kg, the Milk protein [13, 18] was 33.4 g/kg and the “TMR DM intake” value [13, 18] was 22.9 kg/day. The “kg EC milk/day” value [13, 18] was 35.0 ^* kg EC milk/day, the “kg EC milk/kg DMI” value [13, 18] was 1.53 kg EC milk/kg DMI and the kg milk/day [13, 18] was 36.0 kg milk/day. For the same molecule, the “g H2/day” value ([13]; study 2 UK, 57 mg 3‐NOP/kg TMR DM intake (control 2.6)) was 10.6 ^* (2.4) g H2/day, the “g CH4/kg EC milk” value ([13]; study 2 UK, 57 mg 3‐NOP/kg TMR DM intake (control 12.3)) was 8.4 ^* (10.1) g CH4/kg EC milk and the “g CH4/kg DM intake” value ([13]; study 2 UK, 57 mg 3‐NOP/kg TMR DM intake (control 20.3)) was 13.5 ^* (16.7) g CH4/kg DM intake. The “g CH4/day” value ([13]; study 2 UK, 57 mg 3‐NOP/kg TMR DM intake (control 449)) was 292 ^* (400) g CH4/day, the “Final BW” value [13, 19] was 648 kg and the Milk fat [13, 19] was 40.2 ^* g/kg. For the same molecule, the Milk protein [13, 19] was 31.5 g/kg, the “TMR DM intake” value [13, 19] was 25.7 kg/day and the “kg EC milk/day” value [13, 19] was 37.5 kg EC milk/day. The “kg EC milk/kg DMI” value [13, 19] was 1.47 kg EC milk/kg DMI, the kg milk/day [13, 19] was 38.2 kg milk/day and the “g H2/day” value ([13]; study 3 PSU, 61 mg 3‐NOP/kg TMR DM intake (control 0.5)) was 2.6 ^* (0.4) g H2/day. For the same molecule, the “g CH4/kg EC milk” value ([13]; study 3 PSU, 61 mg 3‐NOP/kg TMR DM intake (control 11.2)) was 8.2 ^* (9.7) g CH4/kg EC milk, the “g CH4/kg DM intake” value ([13]; study 3 PSU, 61 mg 3‐NOP/kg TMR DM intake (control 16.7)) was 12.1 ^* (14.9) g CH4/kg DM intake and the “g CH4/day” value ([13]; study 3 PSU, 61 mg 3‐NOP/kg TMR DM intake (control 410)) was 308 ^* (403) g CH4/day. The “Micronuclei, overall result” value [14] was “weak increase in micronuclei”, the “3‐NOP concentration remaining after 16 h” value ([15]; 1 mg/L, anaerobic, n = 6) was 0.7% and the “3‐NOP concentration remaining after 16 h” value ([15]; aerobic control, n = 2) was 27.9%.

Source: paper PMC8603004 (EFSA Journal, 2021)
